Assay results taken from ChEMBL document CHEMBL1136089, “Synthesis and in vitro activity of new methylenepiperidinyl and methylenepyrrolidinyl oxazolidinone antibacterial agents” (Bioorg Med Chem Lett, 2003).
Converted amounts (≈) assume the structure as drawn.

Key:
[1] = test system: Staphylococcus epidermidis; assay: In vitro antibacterial activity against Staphylococcus epidermis ATCC 1228; assay type: functional
Procedure, shortened: (§1)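 MIC by agar dilution on Mueller–Hinton agar, inoculum 10⁴ CFU/spot. Reported in μg/mL.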

Staphylococcus aureus [2] = assay: In vitro antibacterial activity against methicillin-resistant Staphylococcus aureus (MRSA); assay type: functional
Enterococcus faecalis [3] = assay: In vitro antibacterial activity against Enterococcus faecalis C6301 (E. f. 1); assay type: functional; procedure, shortened: as §1
Staphylococcus aureus [4] = assay: In vitro antibacterial against methicillin-susceptible Staphylococcus aureus (MSSA); assay type: functional
Enterococcus faecium = assay: In vitro antibacterial activity against vancomycin-resistant Enterococcus faecium C6487
Staphylococcus aureus [5] = assay: In vitro antibacterial activity against ciprofloxacin-resistant Staphylococcus aureus (CRSA); assay type: functional
Staphylococcus aureus [6] = assay: In vitro antibacterial activity against Staphylococcus aureus; assay type: functional
Streptococcus pyogenes [7] = assay: In vitro antibacterial activity against Streptococcus pyogenes C6003
[8] = test system: Staphylococcus epidermidis; assay: In vitro antibacterial activity against Staphylococcus epidermis C2235; assay type: functional; procedure, shortened: as §1
Enterococcus faecalis [9] = assay: In vitro antibacterial activity against Enterococcus faecalis C6291 (E. f. 1); assay type: functional; procedure, shortened: as §1
Streptococcus pyogenes [10] = assay: In vitro antibacterial activity against Streptococcus pyogenes ATTCC8668
[11] = Cmax in male rat; assay type: ADME, organism-based; details: in vivo
Procedure, shortened: (§2)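 Single oral dose of 15 mg/Kg to rats, with compound dissolved in 50% PEG solution.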

[12] = Area under curve was determined in male rat; assay type: ADME, organism-based; details: in vivo; procedure, shortened: as §2
[13] = Tmax in male rat; assay type: ADME, organism-based; details: in vivo; procedure, shortened: as §2
[14] = Half-life in male rat; assay type: ADME, organism-based; details: in vivo; procedure, shortened: as §2

Row | SMILES | MIC [1] | MIC (Staphylococcus aureus [2]) | MIC (Enterococcus faecalis [3]) | MIC (Staphylococcus aureus [4]) | MIC (Enterococcus faecium) | MIC (Staphylococcus aureus [5]) | MIC (Staphylococcus aureus [6]) | MIC (Streptococcus pyogenes [7]) | MIC [8] | MIC (Enterococcus faecalis [9]) | MIC (Streptococcus pyogenes [10]) | Cmax [11] | AUC [12] | Tmax [13] | half-life [14]
1 | CC(=O)NC[C@H]1CN(c2ccc(N3CCC(=Cc4cc(-c5cccs5)no4)CC3)c(F)c2)C(=O)O1 | 4 µg/mL (≈ 8.06 µM) | 16 µg/mL (≈ 32.2 µM) | 16 µg/mL (≈ 32.2 µM) | 16 µg/mL (≈ 32.2 µM) | 16 µg/mL (≈ 32.2 µM) | 16 µg/mL (≈ 32.2 µM) | 32 µg/mL (≈ 64.4 µM) | 16 µg/mL (≈ 32.2 µM) | 8 µg/mL (≈ 16.1 µM) | 16 µg/mL (≈ 32.2 µM) | 2 µg/mL (≈ 4.03 µM) |  |  |  | 
2 | CC(=O)NC[C@H]1CN(c2ccc(N3CC/C(=C/C#N)C3)c(F)c2)C(=O)O1 | 0.5 µg/mL (≈ 1.4 µM) |  | 1 µg/mL (≈ 2.79 µM) |  | 1 µg/mL (≈ 2.79 µM) | 0.5 µg/mL (≈ 1.4 µM) | 0.5 µg/mL (≈ 1.4 µM) |  |  |  |  |  |  |  | 
3 | CC(=O)NC[C@H]1CN(c2ccc(N3CCC(=CC=O)CC3)c(F)c2)C(=O)O1 | 1 µg/mL (≈ 2.66 µM) | 4 µg/mL (≈ 10.7 µM) | 4 µg/mL (≈ 10.7 µM) | 8 µg/mL (≈ 21.3 µM) | 8 µg/mL (≈ 21.3 µM) | 4 µg/mL (≈ 10.7 µM) | 8 µg/mL (≈ 21.3 µM) | 8 µg/mL (≈ 21.3 µM) | 2 µg/mL (≈ 5.33 µM) | 8 µg/mL (≈ 21.3 µM) | 2 µg/mL (≈ 5.33 µM) |  |  |  | 
4 | CC(=O)NC[C@H]1CN(c2ccc(N3CCC(=C(C#N)C#N)CC3)c(F)c2)C(=O)O1 | 1 µg/mL (≈ 2.52 µM) | 2 µg/mL (≈ 5.03 µM) | 2 µg/mL (≈ 5.03 µM) | 4 µg/mL (≈ 10.1 µM) | 4 µg/mL (≈ 10.1 µM) | 4 µg/mL (≈ 10.1 µM) | 2 µg/mL (≈ 5.03 µM) | 4 µg/mL (≈ 10.1 µM) | 2 µg/mL (≈ 5.03 µM) | 4 µg/mL (≈ 10.1 µM) | 1 µg/mL (≈ 2.52 µM) |  |  |  | 
5 | CC(=O)NC[C@H]1CN(c2ccc(N3CCC(=C(C#N)C#N)C3)c(F)c2)C(=O)O1 | 4 µg/mL (≈ 10.4 µM) |  | 16 µg/mL (≈ 41.7 µM) |  | 16 µg/mL (≈ 41.7 µM) | 8 µg/mL (≈ 20.9 µM) | 8 µg/mL (≈ 20.9 µM) |  | 4 µg/mL (≈ 10.4 µM) |  |  |  |  |  | 
6 | CC(=O)NC[C@H]1CN(c2ccc(N3CCC(=C/C(C)=N/O)CC3)c(F)c2)C(=O)O1 | 1 µg/mL (≈ 2.47 µM) | 4 µg/mL (≈ 9.89 µM) | 4 µg/mL (≈ 9.89 µM) | 8 µg/mL (≈ 19.8 µM) | 4 µg/mL (≈ 9.89 µM) | 8 µg/mL (≈ 19.8 µM) | 8 µg/mL (≈ 19.8 µM) | 4 µg/mL (≈ 9.89 µM) | 4 µg/mL (≈ 9.89 µM) | 4 µg/mL (≈ 9.89 µM) | 1 µg/mL (≈ 2.47 µM) |  |  |  | 
7 | CCOC(=O)C(C#N)=C1CCN(c2ccc(N3C[C@H](CNC(C)=O)OC3=O)cc2F)CC1 | 1 µg/mL (≈ 2.25 µM) | 4 µg/mL (≈ 9 µM) | 2 µg/mL (≈ 4.5 µM) | 4 µg/mL (≈ 9 µM) | 2 µg/mL (≈ 4.5 µM) | 4 µg/mL (≈ 9 µM) | 4 µg/mL (≈ 9 µM) | 4 µg/mL (≈ 9 µM) | 2 µg/mL (≈ 4.5 µM) | 4 µg/mL (≈ 9 µM) | 1 µg/mL (≈ 2.25 µM) |  |  |  | 
8 | CC(=O)NC[C@H]1CN(c2ccc(N3CCC(=C(C)C#N)CC3)c(F)c2)C(=O)O1 | 0.5 µg/mL (≈ 1.29 µM) | 2 µg/mL (≈ 5.18 µM) | 2 µg/mL (≈ 5.18 µM) | 2 µg/mL (≈ 5.18 µM) | 1 µg/mL (≈ 2.59 µM) | 2 µg/mL (≈ 5.18 µM) | 2 µg/mL (≈ 5.18 µM) | 2 µg/mL (≈ 5.18 µM) | 2 µg/mL (≈ 5.18 µM) | 2 µg/mL (≈ 5.18 µM) | 0.5 µg/mL (≈ 1.29 µM) |  |  |  | 
9 | CC(=O)NC[C@H]1CN(c2ccc(N3CCC(=CC#N)CC3)c(F)c2)C(=O)O1 | 0.5 µg/mL (≈ 1.34 µM) | 1 µg/mL (≈ 2.69 µM) | 2 µg/mL (≈ 5.37 µM) | 4 µg/mL (≈ 10.7 µM) | 4 µg/mL (≈ 10.7 µM) | 2 µg/mL (≈ 5.37 µM) | 2 µg/mL (≈ 5.37 µM) | 2 µg/mL (≈ 5.37 µM) | 1 µg/mL (≈ 2.69 µM) | 2 µg/mL (≈ 5.37 µM) | 0.5 µg/mL (≈ 1.34 µM) | 1320 ng/mL | 6810 ng·h/mL | 0.5 h | 8.14 h
10 | CC(=O)NC[C@H]1CN(c2ccc(N3CCC(=C/C=N/O)CC3)c(F)c2)C(=O)O1 | 1 µg/mL (≈ 2.56 µM) | 4 µg/mL (≈ 10.2 µM) | 4 µg/mL (≈ 10.2 µM) | 8 µg/mL (≈ 20.5 µM) | 4 µg/mL (≈ 10.2 µM) | 8 µg/mL (≈ 20.5 µM) | 8 µg/mL (≈ 20.5 µM) | 4 µg/mL (≈ 10.2 µM) | 4 µg/mL (≈ 10.2 µM) | 4 µg/mL (≈ 10.2 µM) | 2 µg/mL (≈ 5.12 µM) |  |  |  | 
11 | CC(=O)NC[C@H]1CN(c2ccc(N3CCC(=CC(C)OC(C)=O)CC3)c(F)c2)C(=O)O1 (stereo not given in full) | 2 µg/mL (≈ 4.61 µM) | 8 µg/mL (≈ 18.5 µM) | 8 µg/mL (≈ 18.5 µM) | 16 µg/mL (≈ 36.9 µM) | 4 µg/mL (≈ 9.23 µM) | 16 µg/mL (≈ 36.9 µM) | 16 µg/mL (≈ 36.9 µM) | 8 µg/mL (≈ 18.5 µM) | 8 µg/mL (≈ 18.5 µM) | 8 µg/mL (≈ 18.5 µM) | 0.25 µg/mL (≈ 0.577 µM) |  |  |  | 
12 | CC(=O)NC[C@H]1CN(c2ccc(N3CCC(=Cc4cc(-c5csnc5C)no4)CC3)c(F)c2)C(=O)O1 | 2 µg/mL (≈ 3.91 µM) | 8 µg/mL (≈ 15.6 µM) | 8 µg/mL (≈ 15.6 µM) | 16 µg/mL (≈ 31.3 µM) | 4 µg/mL (≈ 7.82 µM) | 8 µg/mL (≈ 15.6 µM) | 16 µg/mL (≈ 31.3 µM) | 8 µg/mL (≈ 15.6 µM) | 4 µg/mL (≈ 7.82 µM) | 8 µg/mL (≈ 15.6 µM) | 2 µg/mL (≈ 3.91 µM) |  |  |  | 
